In ChEMBL document CHEMBL2010694, “Indolyl and dihydroindolyl N-glycinamides as potent and in vivo active NPY5 antagonists” (Bioorg Med Chem Lett, 2012):

Legend:
MDR = test: Efflux ratio of permeability from basolateral to apical side over apical to basolateral side in MDCK cells expressing MDR; assay type: ADME, cell-based, Canis lupus familiaris; details: dog, MDCK-MDR1
Procedure, shortened: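 Bidirectional permeability measured across a Pgp-overexpressing mdr-MDCK cell monolayer, apical-to-basolateral and basolateral-to-apical. Apparent permeability (Papp, 10^-6 cm/s) was determined in each direction, and the efflux ratio was taken as Papp B–A over Papp A–B.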

[1] = Drug uptake in Sprague-Dawley rat brain at 10 mg/kg, po after 1 hr by LC-MS/MS analysis; assay type: ADME, organism-based; parameters: dose 10 mg/kg, route oral; details: read-out: Drug uptake
Procedure, shortened: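 Male Sprague-Dawley rats (300–350 g), femoral artery cannulated; single 10 mg/kg oral dose in an appropriate vehicle, N = 3. Blood taken predose, 1, 2 and 4 h; brains then collected and stored at -80 °C. Equal portions of plasma or homogenized brain from the three rats pooled per time point, protein precipitated, quantified by LC/MS/MS.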

Cytochrome P450 2C8 = biological target: T1, Cytochrome P450 2C8 (Homo sapiens, UniProt P10632); test: Inhibition of CYP2C8; assay type: ADME
T1 sequence (P10632 whole entry): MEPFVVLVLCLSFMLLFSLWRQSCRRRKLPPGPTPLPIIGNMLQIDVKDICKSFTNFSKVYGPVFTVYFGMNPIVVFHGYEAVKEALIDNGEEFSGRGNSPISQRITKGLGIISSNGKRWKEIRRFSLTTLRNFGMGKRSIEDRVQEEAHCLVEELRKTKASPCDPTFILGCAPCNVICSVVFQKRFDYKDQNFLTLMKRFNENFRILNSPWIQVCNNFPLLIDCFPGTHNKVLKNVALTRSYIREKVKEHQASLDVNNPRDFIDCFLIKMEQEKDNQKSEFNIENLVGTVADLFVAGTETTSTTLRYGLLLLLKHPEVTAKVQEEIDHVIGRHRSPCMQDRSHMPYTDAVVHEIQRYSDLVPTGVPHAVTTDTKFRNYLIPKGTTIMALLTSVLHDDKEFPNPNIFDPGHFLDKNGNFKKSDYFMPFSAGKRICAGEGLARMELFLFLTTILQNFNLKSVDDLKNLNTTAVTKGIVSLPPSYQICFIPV

[2] = Clearance in Sprague-Dawley rat plasma at 2 mg/kg, po and 1 mg/kg, iv after 24 hrs wash out period by HPLC analysis; assay type: ADME, organism-based
Procedure, shortened: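 Male Sprague-Dawley rats (200–250 g), jugular and carotid artery cannulated; compound dissolved in 20% beta cyclodextrin, pH adjusted with methane sulfonic acid. Serial blood sampled at 12 time points over 24 h post dose by automated sampler; plasma from centrifugation analysed by HPLC; PK parameters by non-compartmental analysis of plasma concentration–time profile.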

[3] = Drug uptake in cPP-induced feeding Sprague-Dawley rat model brain at 1 mg/kg, po after 1 hr; assay type: ADME, organism-based; parameters: dose 1 mg/kg, route oral; details: read-out: Drug uptake
Procedure, shortened: (§1)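 Satellite animals from the cPP feeding study dosed orally at 0.1, 1 or 10 mg/kg; plasma (ng/mL) and brain (ng/g) levels measured 1 h after dosing.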

[4] = Drug uptake in cPP-induced feeding Sprague-Dawley rat model brain at 10 mg/kg, po after 1 hr; assay type: ADME, organism-based; parameters: dose 10 mg/kg, route oral; details: read-out: Drug uptake; procedure, shortened: as §1

- efflux ratio (MDR): 26
- concentration at 1 h [1]: 295 nM
- IC50 (Cytochrome P450 2C8): 8.2 µM
- clearance [2]: 25 mL/min/kg
- concentration at 1 h [3]: 104 ng/g
- concentration at 1 h [4]: 151 ng/g
Structure (SMILES): CC(C)S(=O)(=O)NC[C@H]1CC[C@H](NC(=O)CN2CCc3cc(Cl)ccc32)CC1
